# Measurements published in ChEMBL document CHEMBL1124388, “Cardiotonic agents. 1-Methyl-7-(4-pyridyl)-5,6,7,8-tetrahydro-3 (2H)-isoquinolinones and related compounds. Synthesis and activity” (J Med Chem, 1989).
# Calls of active or inactive are those of the source. The calls are words filed in the database; no cut-off is given here.
# How the values were obtained:
# Canis familiaris [1] = assay: Positive inotropic effects in the propranolol induced heart failure model in the dog; Inactive at 10 mg/kg.; format: functional, organism-based; design: dose 10 mg/kg; conditions: Canis lupus familiaris
# Method in brief: (§1)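 Pentobarbital-anesthetized (30 mg/kg iv) mongrel dogs, 8–12 kg, either sex. Heart failure induced by propranolol, 4 mg/kg iv bolus then 0.1 mg/kg/min infusion. About 20 min later, compound given cumulatively into the femoral vein, one dose-response curve per animal. LV dp/dt max read by electronic differentiator. ED100 is the dose restoring pre-propranolol LV dp/dt max, taken from log dose-response. Highest dose tested 10 mg/kg. Three experiments unless stated.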
# Canis familiaris [2] = species: Canis familiaris; assay: Positive inotropic effects in the propranolol induced heart failure model in the dog.; format: functional, Canis lupus familiaris; method in brief: as §1
# [3] = biological target: Phosphodiesterase 3 (Canis familiaris); assay: Inhibition of canine Phosphodiesterase III (PDE 3)
# Canis lupus familiaris = species: Canis lupus familiaris; assay: Relative inhibition of canine PDE1 and PDE 3
# [4] = biological target: Phosphodiesterase 1 (Canis familiaris); assay: Inhibition of canine Phosphodiesterase 1(PDE 1)
SMILES,ED100 (Canis familiaris [1]),ED100 (Canis familiaris [2]) [mg/kg],other results
COC1CCc2nc(O)c(C#N)c(C)c2C1 (centres undefined),inactive,–,–
Cc1nc(O)c(C#N)c2c1CC(c1ccccn1)CC2 (centres undefined),–,0.3,–
Cc1nc(O)c(C#N)c2c1CCC(C)C2 (centres undefined),–,1,–
Cc1nc(O)c(C=O)c2c1CC(c1ccncc1)CC2 (centres undefined),inactive,–,–
Cc1nc(O)c([N+](=O)[O-])c2c1CC(c1ccncc1)CC2 (centres undefined),–,0.1,–
N#Cc1c(O)ncc2c1CCCC2,inactive,–,–
CCCc1c(O)nc(C)c2c1CCC(c1ccncc1)C2 (centres undefined),–,0.3,–
COc1ccc(C2CCc3c(C#N)c(O)nc(C)c3C2)cc1 (centres undefined),–,0.3,–
Cc1c(C#N)c(O)nc2c1CC(c1ccncc1)CC2 (centres undefined),inactive,–,–
CCCc1nc(O)c(C#N)c2c1CCCC2,inactive,–,–
Cc1nc(O)c(C#N)c2c1CC(c1cccnc1)CC2 (centres undefined),–,0.1,–
Cc1nc(O)c(C#N)c2c1CC(c1ccccc1)CC2 (centres undefined),–,0.1,–
CCc1nc(O)c(C(C)=O)c2c1CC(c1ccncc1)CC2 (centres undefined),–,0.3,–
CC(=O)c1c(O)nc2c(c1C)CC(c1ccncc1)CC2 (centres undefined),inactive,–,–
Cc1nc(O)c(C#N)c2c1CC(C(C)(C)C)CC2 (centres undefined),inactive,–,–
COCc1ccc(C2CCc3c(C#N)c(O)nc(C)c3C2)cc1 (centres undefined),inactive,–,–
Cc1nc(O)c(N)c2c1CC(c1ccncc1)CC2 (centres undefined),–,0.2,–
CCCCc1nc(O)c(C(C)=O)c2c1CC(c1ccncc1)CC2 (centres undefined),inactive,–,–
Cc1nc(O)c(C#N)c2c1CCCC2,–,3,–
Cc1nc(O)c(C(N)=O)c2c1CC(c1ccncc1)CC2 (centres undefined),inactive,–,–
CCC1CCc2c(C#N)c(O)nc(C)c2C1 (centres undefined),–,1,–

SMILES,ED100 (Canis familiaris [1]),ED100 (Canis familiaris [2]) [mg/kg],other results
Cc1nc(O)c(C(=O)c2ccccc2)c2c1CC(c1ccncc1)CC2 (centres undefined),inactive,–,–
CCCCOC1CCc2c(C#N)c(O)nc(C)c2C1 (centres undefined),inactive,–,–
Cc1c(C#N)c(O)nc2c1CC(C)CC2 (centres undefined),inactive,–,–
Cc1nc(O)cc2c1CC(c1ccncc1)CC2 (centres undefined),–,0.3,–
Cc1nc(O)c(C#N)c2c1CC(c1ccc(CN(C)C)cc1)CC2 (centres undefined),inactive,–,–
Cc1[nH]c(=O)c(C#N)cc1-c1ccncc1 [MILRINONE],–,0.1,–
Cc1nc(O)c(C#N)c2c1CCC(c1ccncc1)C2 (centres undefined),inactive,–,–
Cc1nc(O)c(C#N)c2c1C(C)CCC2 (centres undefined),–,3,–
Cc1nc(O)c(C)c2c1CC(c1ccncc1)CC2 (centres undefined),–,2,–
Cc1nc(O)c(C#N)c2c1CC(C)CC2 (centres undefined),–,0.3,–
Cc1nc(O)c(C#N)c2c1CC(c1ccc(N(C)C)cc1)CC2 (centres undefined),inactive,–,–
Cc1c2c(c(C#N)c(=O)n1C)CCC(C)C2 (centres undefined),inactive,–,–
CCc1c(O)nc(C)c2c1CCC(c1ccncc1)C2 (centres undefined),–,0.02,–
CCCC(=O)c1c(O)nc(C)c2c1CCC(c1ccncc1)C2 (centres undefined),inactive,–,–
Cc1c(C#N)c(O)nc2c1CCCC2,inactive,–,–
COC1CCc2c(C#N)c(O)nc(C)c2C1 (centres undefined),–,1,–
Cc1nc(O)c(C#N)c2c1CC(c1ccncc1)CC2 (centres undefined),–,0.1,–
CCC(=O)c1c(O)nc(C)c2c1CCC(c1ccncc1)C2 (centres undefined),–,4,–
Cc1nc(O)c(C#N)c2c1CCCC2C (centres undefined),–,2,–
CC(=O)c1c(O)nc(C)c2c1CCC(c1ccncc1)C2 (centres undefined),–,0.1,IC50 [3]: 1.5 µM; Ratio (Canis lupus familiaris): 273; IC50 [4]: 409 µM
